TbMetRS inhib: T. brucei MetRS inhibitors, primary screen, biochemical, luminescence; methionyl-tRNA synthetase (Trypanosoma brucei brucei); purified T. brucei MetRS, ATP depletion, Kinase-Glo luminescence; 360,000 tested, 0.4% active; inhibition, % at 11.9 µM; AID 624268, 2012;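 active = inhibition above a per-plate cutoff of the control wells' mean inhibition plus 3 SD, cut at about 5.5% in these data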
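Dosing: 11.9 µM single point; system: parasite MetRS enzyme; technique: luminescence of leftover ATP; times: 15 min enzyme-compound preincubation, 2 h reaction, 10 min detection, 25 °C; replicates: each compound tested once; read-out basis: percent inhibition relative to median high and low control wells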
Rce1 inh: yeast Rce1p protease inhibitors, primary screen, biochemical, fluorescence, cell-free homogeneous. yeast membranes, quenched prenylated peptide cleavage fluorescence. calls only. 290,000 tested, 0.27% active. AID 2563, 2010;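 active = fall in fluorescence gain of 50% or more versus controls, with final raw signal at or below 3038400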
DSG3 Ab inh: inhibitors of pemphigus antibody binding to DSG3, primary screen, biochemical, bead-based, flow cytometry, scFv-GFP; 310,000 tested, 0.48% active; Desmoglein-3 (Homo sapiens), P32926; binding (percent of control), % at 10 µM; DSG3-coupled beads, scFv-anti-DSG3-GFP binding; hits give low values;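 active = binding more than 3 SD below its plate's average and above zero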;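 note: hits lower antibody fragment binding to DSG3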
Target sequence (P32926 whole entry, looked up, the tested form may be a part): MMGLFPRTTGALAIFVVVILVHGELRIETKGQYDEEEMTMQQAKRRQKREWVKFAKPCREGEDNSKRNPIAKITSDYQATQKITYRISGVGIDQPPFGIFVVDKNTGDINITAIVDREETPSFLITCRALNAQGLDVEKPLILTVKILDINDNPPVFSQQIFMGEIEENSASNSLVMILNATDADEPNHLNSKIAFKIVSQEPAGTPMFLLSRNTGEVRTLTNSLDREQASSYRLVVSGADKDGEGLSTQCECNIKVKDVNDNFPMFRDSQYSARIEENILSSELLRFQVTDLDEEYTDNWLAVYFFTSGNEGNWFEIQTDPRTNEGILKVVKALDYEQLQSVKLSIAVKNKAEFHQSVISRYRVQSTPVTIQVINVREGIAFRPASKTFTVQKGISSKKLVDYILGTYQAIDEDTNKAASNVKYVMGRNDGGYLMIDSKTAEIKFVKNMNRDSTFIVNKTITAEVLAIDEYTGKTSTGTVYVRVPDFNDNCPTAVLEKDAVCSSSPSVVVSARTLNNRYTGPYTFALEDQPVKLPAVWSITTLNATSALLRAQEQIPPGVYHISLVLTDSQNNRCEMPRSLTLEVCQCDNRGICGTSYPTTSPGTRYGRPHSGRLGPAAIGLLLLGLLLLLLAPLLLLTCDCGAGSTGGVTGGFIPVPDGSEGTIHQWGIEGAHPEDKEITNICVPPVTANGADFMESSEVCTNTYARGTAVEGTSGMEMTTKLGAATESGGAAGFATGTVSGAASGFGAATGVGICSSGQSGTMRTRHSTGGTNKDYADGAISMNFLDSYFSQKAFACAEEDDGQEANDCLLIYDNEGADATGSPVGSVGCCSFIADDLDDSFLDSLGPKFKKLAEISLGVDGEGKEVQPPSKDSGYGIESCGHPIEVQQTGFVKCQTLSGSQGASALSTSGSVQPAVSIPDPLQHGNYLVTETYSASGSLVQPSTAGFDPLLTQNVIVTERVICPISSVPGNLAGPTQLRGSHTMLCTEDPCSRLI
core dimer inh: inhibitors of HCV core protein dimerization, primary screen, biochemical, TR-FRET, high-throughput. TR-FRET GST/Flag-core106 dimerization, 1536-well. AID 1899, 2009. 300,000 tested, 0.33% active. inhibition, % at 5 µM;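 active = inhibition above the mean of all tested compounds plus 3 SD, set per screening campaign, cut at about 45% in these data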
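System – GST-tagged and Flag-tagged HCV core protein residues 1-106 · Repeats – one well for each compound · Technique – TR-FRET 671 and 617 nm emission · Doses – one concentration, 5 µM, in 0.5% DMSO · Times – 4 h, 22.5 °C incubation · Also added – Eu donor and XL665 acceptor anti-tag antibodies · Measure – percent inhibition of core106 dimerization signal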
NadD inh: inhibitors of S. aureus NadD, primary screen, biochemical, colorimetric, uHTS; inhibition, % at 20 µM; 360,000 tested, 0.78% active; Nicotinate-nucleotide adenylyltransferase NadD (Staphylococcus aureus N315); purified NadD enzyme, colorimetric absorbance read-out; AID 602399, 2012; in the data active = inhibition above about 26%
Each line names hits and unclear results; the compound was inactive in the other large screens. In the library only some 1.9% were active in any assay of this set; here they are far more common.

COc1cccc(/C=C/C(=O)OCC(=O)Nc2cccc(S(=O)(=O)N3CCCCC3)c2)c1OC	none
COc1cc(OC)cc(-c2ncc3ccccn23)c1	Rce1 inh active
NC1=C(Br)C(=O)c2ncccc2C1=O	none (no result: Rce1 inh, core dimer inh)
Cc1noc(/C=C/N(C)C)c1S(=O)(=O)N1CCCC(C(=O)NC2CCCCC2C)C1 (configuration not stated)	none
Cc1c(Br)c([N+](=O)[O-])nn1CC(=O)N1CCc2ccccc21	none
Cc1nn(-c2ccccc2)nc1-c1nnc(-c2ccc(C(F)(F)F)cc2)o1	DSG3 Ab inh 76
Cc1cc(NC(=S)N(CCN2CCOCC2)Cc2ccccc2F)ccc1Cl	none (no result: DSG3 Ab inh)
CCOc1cccc(=O)c2c(C)n(Cc3ccccc3)c(C)c12	core dimer inh 49.5 (no result: Rce1 inh)
CCCCN(CC)CCCNC(=O)c1cc2cc3ccc(C)cc3nc2o1	DSG3 Ab inh 69
Cc1ccc(NC(=O)CN2C(=O)S/C(=C\c3ccc(-c4cccc(C(=O)O)c4C)o3)C2=O)cc1C	NadD inh 35 (no result: Rce1 inh, core dimer inh)
CCOc1ccccc1Oc1c(C)oc2c(CN3CCN(CCO)CC3)c(O)ccc2c1=O	none
CCn1c(=O)c(-c2cc(=O)[nH][nH]2)c(O)c2ccccc21	none
Cc1oc2c(CN3CCOCC3)c(O)ccc2c(=O)c1-c1ccccc1	Rce1 inh active
COc1cc(OC)cc(-c2c(Sc3ccccc3)c3cc(-c4cnc(OC)nc4)ccc3n2C)c1	none (no result: Rce1 inh, DSG3 Ab inh, core dimer inh)
CCCCN(C(=O)/C=C/c1ccccc1)C1CCS(=O)(=O)C1 (configuration not stated)	DSG3 Ab inh 74
CCC(CC)C(=O)Nc1cccc(C(=O)Nc2ccc(S(N)(=O)=O)cc2)c1	none
O=C(NCc1ccc(F)cc1)C(Cc1ccccc1)n1cccc1 (configuration not stated)	none
Cc1nc(N2CCCCC2)c2c(C)c(C(=O)Nc3ccccc3C(F)(F)F)sc2n1	Rce1 inh active
Cc1nc(NC(=O)c2ccccc2)sc1-c1csc(Nc2ccc(Cl)cc2)n1	none (no result: TbMetRS inhib, DSG3 Ab inh, NadD inh)
CC1Cc2ccccc2N1C(=O)C12CCC(C)(C(=O)C1)C2(C)C (configuration not stated)	none (no result: DSG3 Ab inh)
COc1ccc(NC(=O)CCC(=O)c2cccs2)cc1S(=O)(=O)Nc1ccc(Cl)cc1	none
O=C1COc2ccc(C(=O)COC(=O)/C=C/c3ccc(Br)o3)cc2N1	core dimer inh 84
Cc1nc(NC(=O)c2ccc(-c3cc4ccccc4oc3=O)cc2)ccc1Br	none (no result: DSG3 Ab inh)
CCC(C)Sc1nc2c(c(=O)[nH]1)C(c1cccs1)C1=C(CCCC1=O)N2 (configuration not stated)	core dimer inh 57
O=c1[nH]cc(COCC(F)CCl)c(=O)[nH]1 (configuration not stated)	DSG3 Ab inh 72
CCOC(=O)CSc1nc2sc(C)c(C)c2c(=O)n1N	DSG3 Ab inh 57.5
COc1ccc2cc3c(N)nn(C(=O)c4ccc(Cl)c([N+](=O)[O-])c4)c3nc2c1	core dimer inh 48
CCCCNS(=O)(=O)c1ccc2nc(SCC(=O)c3ccccc3OC)[nH]c2c1	TbMetRS inhib 13
Cc1cc2oc(=O)cc(CN3CCN(c4ccc(Cl)c(Cl)c4)CC3)c2cc1Cl	none (no result: Rce1 inh, DSG3 Ab inh, core dimer inh)
CCCC[C@@H]1CNC(=S)N1CCc1cccc2ccccc12	Rce1 inh active
CCCCN(C(=O)c1cccc(-n2cccc2)c1)c1c(N)n(Cc2ccccc2)c(=O)[nH]c1=O	core dimer inh 48
COc1ccc(N2CCN(C(=O)c3ccc4c(c3)NC(=O)C(CSCc3cccc(F)c3)N4)CC2)cc1 (configuration not stated)	none (no result: TbMetRS inhib, DSG3 Ab inh, NadD inh)
C=CCOC(=O)C1=C(C)NC(SCC(N)=O)=C(C#N)C1c1cccs1 (configuration not stated)	DSG3 Ab inh 18
CCC1CCCN1Cn1cnc2c([nH]c3ccc(C)cc32)c1=O (configuration not stated)	none
NC(=O)CC(NC(=O)Cc1ccc(Br)cc1)c1ccc(NC2CCCC2)c([N+](=O)[O-])c1 (configuration not stated)	DSG3 Ab inh 1.8
CC(C)NC(=O)Cn1c(SCC(=O)N2CCc3ccccc3C2)nc2ccccc21	none
O=C(Nc1ccc2c(c1)OCO2)c1cccc2c1C(=O)N(Cc1cccnc1)C2	core dimer inh 54
CCO[C@@H]1OC(C(=O)NCc2nc3ccccc3[nH]2)=C[C@H](C2CC2)[C@H]1CCCO	none
COc1ccc(-c2nnc(SCC(=O)Nc3ccc(Cl)cc3)n2C)cc1	none (no result: DSG3 Ab inh)

From PubChem
